Source: ChEMBL document CHEMBL4689842, “EUbOPEN Chemogenomics Library wave 1” (2021)

Test system: Fibroblast
Test: Multiplex assay against human fibroblast
Assay type: toxicity, cell-based
In short: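 Tubulin, mitochondrial-mass and membrane-permeability phenotypes are per cents of healthy-nucleus cells. Cells were gated by CellPathfinder machine learning into Hoechst high-intensity objects or normal cells, normal cells into healthy, pyknosed or fragmented nuclei, and pyknosed cells into mitotic or apoptotic. Before that, live cells stained at seeding with Hoechst33342, BioTracker Green Microtubule Cytoskeleton Dye, MitoTracker Red and Annexin V Alexa Fluor 680 were imaged on a CQ1 microscope at 37°C and 5% CO2 after compound addition.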

[1] = 12 h, 1 µM, compound concentration 1 uM, replicate 1
[2] = 12 h, 1 µM, compound concentration 1 uM, replicate 2
[3] = 12 h, 10 µM, compound concentration 10 uM, replicate 1
[4] = 12 h, 10 µM, compound concentration 10 uM, replicate 2
[5] = 24 h, 1 µM, compound concentration 1 uM, replicate 1
[6] = 24 h, 1 µM, compound concentration 1 uM, replicate 2
[7] = 24 h, 10 µM, compound concentration 10 uM, replicate 1
[8] = 24 h, 10 µM, compound concentration 10 uM, replicate 2
[9] = 48 h, 1 µM, compound concentration 1 uM, replicate 1
[10] = 48 h, 1 µM, compound concentration 1 uM, replicate 2
[11] = 48 h, 10 µM, compound concentration 10 uM, replicate 1
[12] = 48 h, 10 µM, compound concentration 10 uM, replicate 2

C=C1/C(=C\C=C2/CCC[C@]3(C)[C@@H]([C@H](C)/C=C/[C@H](C)C(C)C)CC[C@@H]23)C[C@@H](O)C[C@@H]1O [DOXERCALCIFEROL]
Population Apoptotic (%) [1]: 63%
Population Fragmented Nuclei (%) [1]: 23%
Population Healthy Nuclei (%) [1]: 33%
Population Hoechst High Intensity Objects (%) [1]: 10%
Population Membrane Permeable-Phenotype (%) [1]: 10%
Population Mitochondria Different-Phenotype (%) [1]: 0%
Population Mitotic Cells (%) [1]: 36%
Population Normal (%) [1]: 89%
Population Pyknosed Nuclei (%) [1]: 42%
Population Tubulin-Different-Phenotype (%) [1]: 14%
Total Cell Count [1]: 94
Population Apoptotic (%) [2]: 40%
Population Fragmented Nuclei (%) [2]: 1%
Population Healthy Nuclei (%) [2]: 90%
Population Hoechst High Intensity Objects (%) [2]: 1%
Population Membrane Permeable-Phenotype (%) [2]: 5%
Population Mitochondria Different-Phenotype (%) [2]: 14%
Population Mitotic Cells (%) [2]: 60%
Population Normal (%) [2]: 98%
Population Pyknosed Nuclei (%) [2]: 8%
Population Tubulin-Different-Phenotype (%) [2]: 9%
Total Cell Count [2]: 111
Population Apoptotic (%) [3]: 30%
Population Fragmented Nuclei (%) [3]: 72%
Population Healthy Nuclei (%) [3]: 21%
Population Hoechst High Intensity Objects (%) [3]: 11%
Population Membrane Permeable-Phenotype (%) [3]: 4%
Population Mitochondria Different-Phenotype (%) [3]: 15%
Population Mitotic Cells (%) [3]: 69%
Population Normal (%) [3]: 88%
Population Pyknosed Nuclei (%) [3]: 5%
Population Tubulin-Different-Phenotype (%) [3]: 28%
Total Cell Count [3]: 247
Population Apoptotic (%) [4]: 0%
Population Fragmented Nuclei (%) [4]: 27%
Population Healthy Nuclei (%) [4]: 67%
Population Hoechst High Intensity Objects (%) [4]: 6%
Population Membrane Permeable-Phenotype (%) [4]: 2%
Population Mitochondria Different-Phenotype (%) [4]: 21%
Population Mitotic Cells (%) [4]: 100%
Population Normal (%) [4]: 93%
Population Tubulin-Different-Phenotype (%) [4]: 13%
Total Cell Count [4]: 61
Population Apoptotic (%) [5]: 38%
Population Fragmented Nuclei (%) [5]: 18%
Population Healthy Nuclei (%) [5]: 48%
Population Hoechst High Intensity Objects (%) [5]: 10%
Population Membrane Permeable-Phenotype (%) [5]: 22%
Population Mitochondria Different-Phenotype (%) [5]: 2%
Population Mitotic Cells (%) [5]: 61%
Population Normal (%) [5]: 89%
Population Pyknosed Nuclei (%) [5]: 34%
Population Tubulin-Different-Phenotype (%) [5]: 27%
Total Cell Count [5]: 112
Population Apoptotic (%) [6]: 42%
Population Fragmented Nuclei (%) [6]: 5%
Population Healthy Nuclei (%) [6]: 86%
Population Hoechst High Intensity Objects (%) [6]: 4%
Population Membrane Permeable-Phenotype (%) [6]: 4%
Population Mitochondria Different-Phenotype (%) [6]: 7%
Population Mitotic Cells (%) [6]: 57%
Population Normal (%) [6]: 95%
Population Pyknosed Nuclei (%) [6]: 8%
Population Tubulin-Different-Phenotype (%) [6]: 14%
Total Cell Count [6]: 157
Population Apoptotic (%) [7]: 69%
Population Fragmented Nuclei (%) [7]: 55%
Population Healthy Nuclei (%) [7]: 36%
Population Hoechst High Intensity Objects (%) [7]: 9%
Population Membrane Permeable-Phenotype (%) [7]: 12%
Population Mitochondria Different-Phenotype (%) [7]: 6%
Population Mitotic Cells (%) [7]: 30%
Population Normal (%) [7]: 90%
Population Pyknosed Nuclei (%) [7]: 8%
Population Tubulin-Different-Phenotype (%) [7]: 9%
Total Cell Count [7]: 304
Population Apoptotic (%) [8]: 33%
Population Fragmented Nuclei (%) [8]: 25%
Population Healthy Nuclei (%) [8]: 70%
Population Hoechst High Intensity Objects (%) [8]: 3%
Population Membrane Permeable-Phenotype (%) [8]: 1%
Population Mitochondria Different-Phenotype (%) [8]: 16%
Population Mitotic Cells (%) [8]: 66%
Population Normal (%) [8]: 96%
Population Pyknosed Nuclei (%) [8]: 4%
Population Tubulin-Different-Phenotype (%) [8]: 13%
Total Cell Count [8]: 83
Population Apoptotic (%) [9]: 66%
Population Fragmented Nuclei (%) [9]: 22%
Population Healthy Nuclei (%) [9]: 58%
Population Hoechst High Intensity Objects (%) [9]: 18%
Population Membrane Permeable-Phenotype (%) [9]: 21%
Population Mitochondria Different-Phenotype (%) [9]: 3%
Population Mitotic Cells (%) [9]: 33%
Population Normal (%) [9]: 81%
Population Pyknosed Nuclei (%) [9]: 18%
Population Tubulin-Different-Phenotype (%) [9]: 35%
Total Cell Count [9]: 118
Population Apoptotic (%) [10]: 0%
Population Fragmented Nuclei (%) [10]: 27%
Population Healthy Nuclei (%) [10]: 72%
Population Hoechst High Intensity Objects (%) [10]: 42%
Population Membrane Permeable-Phenotype (%) [10]: 17%
Population Mitochondria Different-Phenotype (%) [10]: 2%
Population Mitotic Cells (%) [10]: 0%
Population Normal (%) [10]: 57%
Population Pyknosed Nuclei (%) [10]: 0%
Population Tubulin-Different-Phenotype (%) [10]: 37%
Total Cell Count [10]: 165
Population Apoptotic (%) [11]: 86%
Population Fragmented Nuclei (%) [11]: 33%
Population Healthy Nuclei (%) [11]: 46%
Population Hoechst High Intensity Objects (%) [11]: 12%
Population Membrane Permeable-Phenotype (%) [11]: 23%
Population Mitochondria Different-Phenotype (%) [11]: 0%
Population Mitotic Cells (%) [11]: 13%
Population Normal (%) [11]: 87%
Population Pyknosed Nuclei (%) [11]: 19%
Population Tubulin-Different-Phenotype (%) [11]: 2%
Total Cell Count [11]: 351
Population Apoptotic (%) [12]: 100%
Population Fragmented Nuclei (%) [12]: 39%
Population Healthy Nuclei (%) [12]: 59%
Population Hoechst High Intensity Objects (%) [12]: 14%
Population Mitochondria Different-Phenotype (%) [12]: 1%
Population Mitotic Cells (%) [12]: 0%
Population Normal (%) [12]: 85%
Population Pyknosed Nuclei (%) [12]: 1%
Population Tubulin-Different-Phenotype (%) [12]: 49%
Total Cell Count [12]: 128
